Experimental data reported in ChEMBL document CHEMBL1123394, “Systematic synthesis and biological evaluation of alpha- and beta-D-xylofuranosyl nucleosides of the five naturally occurring bases in nucleic acids and related analogues” (J Med Chem, 1986).
Values after ≈ are worked out from the molar mass of the structure shown.

Columns and labels:
Assay type in all cases: functional
[1] = system: Vero; assay: Concentration required for microscopically detectable alteration of the normal cell morphology in Vero B cells.; settings: Chlorocebus sabaeus
Outline: (§1)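 Host-cell morphology inspected microscopically for detectable alteration, with compounds in growth medium at up to 200 or 400 μg/mL.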

[2] = Number of living cells on the proliferation of mouse myeloma cells SP2 was measured at concentration 10 ug/mL at 96 h.
Outline: (§2)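 Mouse myeloma SP2 cells seeded at 123 × 10^3 cells and exposed to compound at 1, 10 or 100 μg/mL in growth medium. Living cells counted at 0, 48 and 96 h alongside untreated controls.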

[3] = system: WI-38; assay: Concentration required for microscopically detectable alteration of the normal cell morphology in Wi-38 cells.; settings: Homo sapiens; outline: as §1
[4] = Number of living cells on the proliferation of mouse myeloma cells SP2 was measured at concentration 1 ug/mL at 48 hr.; outline: as §2
[5] = Concentration required to reduce DNA synthesis in primary rabbit kidney cells using [3H-Methyl]-dThd incorporation; settings: Oryctolagus cuniculus, read-out: ID50 (the source's name)
Outline: (§3)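 Primary rabbit kidney cells with compounds in growth medium at 100, 10, or 1 μg/mL or less. Cell number and incorporation of [3H-methyl]dThd (DNA), [3H-5]Urd (RNA) or [3H2-4,5]leucine (protein) measured. ID50 taken as the dose giving 50% reduction in cell number or in DNA, RNA or protein synthesis.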

[6] = system: Vero; assay: Antiviral activity was measured against forest virus in african green monkey kidney (Vero B) cells.; settings: Chlorocebus sabaeus
Outline: (§4)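 Inhibition of virus-induced cytopathogenicity scored in cell culture monolayers. Test compounds dissolved in growth medium at 100, 10, or 1 μg/mL or less.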

[7] = system: Vero; assay: Antiviral activity was measured against Sindbis virus in african green monkey kidney (Vero B) cells.; settings: Chlorocebus sabaeus; outline: as §4
[8] = Number of living cells on the proliferation of mouse myeloma cells SP2 was measured at concentration 10 ug/mL at 48 hr.; outline: as §2
[9] = Number of living cells on the proliferation of mouse myeloma cells SP2 was measured at concentration 100 ug/mL at 96 h.; outline: as §2
[10] = Concentration required for microscopically detectable alteration of the normal cell morphology in PRK cells.; settings: Oryctolagus cuniculus; outline: as §1
[11] = system: WI-38; assay: Antiviral activity was measured against Rhino virus-9 in human diploid (WI-38) cells.; outline: as §4
[12] = Number of living cells on the proliferation of mouse myeloma cells SP2 was measured at concentration 1 ug/mL at 0h.; outline: as §2
[13] = Dose required to reduce primary rabbit kidney cell growth; settings: Oryctolagus cuniculus, read-out: ID50 (the source's name); outline: as §3
[14] = Concentration required to reduce RNA synthesis in primary rabbit kidney cells using [3H-5]-Urd incorporation; settings: Oryctolagus cuniculus, read-out: ID50 (the source's name); outline: as §3
[15] = system: Vero; assay: Antiviral activity was measured against Reo virus-1 in african green monkey kidney (Vero B) cells.; settings: Chlorocebus sabaeus; outline: as §4
[16] = Number of living cells on the proliferation of mouse myeloma cells SP2 was measured at concentration 100 ug/mL at 48 hr.; outline: as §2
[17] = Concentration required to reduce protein synthesis in primary rabbit kidney cells usingi [3H2-4,5]leucine incorporation; settings: Oryctolagus cuniculus, read-out: ID50 (the source's name); outline: as §3
[18] = system: HeLa; assay: Concentration required for microscopically detectable alteration of the normal cell morphology in HeLa cells.; settings: Homo sapiens; outline: as §1
[19] = Antiviral activity was measured against Herpes simplex virus (HSV-1 KOS) in rabbit kidney cells.; settings: Oryctolagus cuniculus
Outline: (§5)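 Inhibition of virus-induced cytopathogenicity in cell culture. Compounds were dissolved in growth medium at 100, 10 or 1 μg/mL or less.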

[20] = Antiviral activity was measured against Herpes simplex virus (HSV-2 G) in rabbit kidney cells.; settings: Oryctolagus cuniculus; outline: as §4
[21] = system: Vero; assay: Antiviral activity was measured against Coxsackie virus B4 in african green monkey kidney (Vero B) cells.; settings: Chlorocebus sabaeus; outline: as §4
[22] = system: Vero; assay: Antiviral activity was measured against Parainfluenza virus-3 in african green monkey kidney (Vero B) cells.; settings: Chlorocebus sabaeus; outline: as §4
[23] = Number of living cells on the proliferation of mouse myeloma cells SP2 was measured at concentration 1 ug/mL at 96 h.; outline: as §2
[24] = system: HeLa; assay: Antiviral activity was measured against Coxsackie virus B4 in HeLa cells.; settings: Homo sapiens; outline: as §5
[25] = system: WI-38; assay: Antiviral activity was measured against Rhino virus-1A in human diploid (WI-38) cells.; outline: as §4
[26] = Number of living cells on the proliferation of mouse myeloma cells SP2 was measured at concentration 100 ug/mL at 0h.; outline: as §2
[27] = system: HeLa; assay: Antiviral activity was measured against Polio virus-1 in HeLa cells.; settings: Homo sapiens; outline: as §5
[28] = system: HeLa; assay: Antiviral activity was measured against Vesicular stomatitis virus in HeLa cells.; settings: Homo sapiens; outline: as §5
[29] = Antiviral activity was measured against Vaccinia virus in rabbit kidney cells.; settings: Oryctolagus cuniculus; outline: as §5
[30] = Antiviral activity was measured against Vesicular stomatitis virus in rabbit kidney cells.; settings: Oryctolagus cuniculus; outline: as §5
[31] = Antiviral activity was measured against vesicular stomatitis virus in rabbit kidney cells.; settings: Oryctolagus cuniculus; outline: as §5
[32] = system: HeLa; assay: Antiviral activity was measured against polio virus-1 in HeLa cells.; settings: Homo sapiens; outline: as §5
[33] = system: HeLa; assay: Antiviral activity was measured against vesicular stomatitis virus in HeLa cells.; settings: Homo sapiens; outline: as §5
[34] = Antiviral activity was measured against vaccinia virus in rabbit kidney cells.; settings: Oryctolagus cuniculus; outline: as §5

| SMILES | MCC [1] | MCC [3] | MCC [6] | MCC [7] | MCC [10] | MCC [11] | MCC [15] | MCC [18] | MCC [19] | MCC [20] | MCC [21] | MCC [22] | MCC [24] | MCC [25] | other results |
| --- | --- | --- | --- | --- | --- | --- | --- | --- | --- | --- | --- | --- | --- | --- | --- |
| Nc1ncnc2c1ncn2[C@@H]1O[C@H](CO)[C@H](O)[C@H]1O | > 100 µg/mL | 200 µg/mL | > 40 µg/mL | > 40 µg/mL | > 100 µg/mL | 20 µg/mL | > 40 µg/mL | 100 µg/mL | > 40 µg/mL | > 40 µg/mL | > 40 µg/mL | > 40 µg/mL | > 40 µg/mL | 20 µg/mL | No. of living cells [2]: 0.4; No. of living cells [4]: 0.864; IC50 [5]: 17 µg/mL (≈ 63.6 µM); No. of living cells [8]: 0.048; No. of living cells [9]: 0; No. of living cells [12]: 0.123; IC50 [13]: 23 µg/mL (≈ 86.1 µM); IC50 [14]: 46 µg/mL (≈ 172 µM); No. of living cells [16]: 0.008; IC50 [17]: 37 µg/mL (≈ 138 µM); No. of living cells [23]: 1.368; No. of living cells [26]: 0.123 |
| NC(=O)c1ncn([C@@H]2O[C@H](CO)[C@@H](O)[C@H]2O)n1 [RIBAVIRIN] | ≥ 400 µg/mL | > 400 µg/mL | 70 µg/mL | 70 µg/mL | > 400 µg/mL | 70 µg/mL | 7 µg/mL | ≥ 400 µg/mL | > 400 µg/mL | > 400 µg/mL | 70 µg/mL | 20 µg/mL | 70 µg/mL | 150 µg/mL | MCC [27]: 70 µg/mL; MCC [28]: 20 µg/mL; MCC [29]: 7 µg/mL; MCC [30]: 100 µg/mL |
| Nc1ncnc2c1ccn2[C@@H]1O[C@H](CO)[C@@H](O)[C@H]1O [TUBERCIDIN] | ≥ 0.4 µg/mL | 0.4 µg/mL | > 0.4 µg/mL | > 0.1 µg/mL | ≥ 0.4 µg/mL | 0.007 µg/mL | 0.1 µg/mL | ≥ 1 µg/mL | > 0.1 µg/mL | > 0.1 µg/mL | > 0.1 µg/mL | 0.2 µg/mL | 0.2 µg/mL | 0.01 µg/mL | MCC [31]: 0.07 µg/mL; MCC [32]: 0.2 µg/mL; MCC [33]: 0.07 µg/mL; MCC [34]: > 0.1 µg/mL |
